167 variants from the RNAGym collection of RNA variant scans (doi:10.1126/science.aae0568) can be followed below.

To fix the notation:
B1: tRNA (parent)
chain: GUUCCGUUGGCGUAAUGGUAACGCGUCUCCCUCCUAAGGAGAAGACUGCGGGUUCGAGUCCCGUACGGAACG

This sample holds only a part of the variants without activity. Where only a bound is given, the exact number is not on record here.

Variants of B1 are the subject of the data set. The data set is described as follows: yeast fitness relative to wild type (ratio to wild type); higher = fitter; tRNA-Arg(CCU), competitive growth, 37 C, YPD. The essentials:
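Genotype frequency changes were the basis for Darwinian fitness relative to wild type. The frequencies came from 100-nucleotide paired-end sequencing of gene amplicons from the start population and each end population of pooled yeast strains with tRNA-Arg(CCU) gene variants at the native locus. Competition ran in YPD at 37°C for 24 hours in six replicates, genotypes needed ≥ 100 starting reads, and estimates < 0.5 were set to 0.5.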
With G10A C29G U53A G56C C62G, the yeast fitness was at most 0.5.

As for G10A C24A C62U, the yeast fitness is at most 0.5.

G9C G52A: the yeast fitness is 0.564.

Take G10A C11U C24A C55G: the yeast fitness is 0.595.

G10A C30G C46U: the yeast fitness was at most 0.5.

Regarding G9C U16C C30U A65G, the yeast fitness was at most 0.5.

Turning to G10A C11U C29A C34A G44A A69C, the yeast fitness was at most 0.5.

For the variant G10A A57U U59C, the yeast fitness is at most 0.5.

In the case of G10A A20C G38A G41A A65C, the yeast fitness is at most 0.5.

In the case of G9C G51C G58A, the yeast fitness is at most 0.5.

Turning to G9C U13C A20C, the yeast fitness is 0.706.

On to G10A A21G A65U A69C, for which the yeast fitness was determined as 0.777.

Consider G10A A21U A43U A45U G50C, for which the yeast fitness is at most 0.5.

With G10A A15C C34A G56A, the yeast fitness is at most 0.5.

As to G10A C24A G56C, the yeast fitness was at most 0.5.

With G9C U32C A36G, the yeast fitness is at most 0.5.

G10A C27G: the yeast fitness was found to be 0.551.

For G10A C27U, the yeast fitness came to 0.817.

Regarding G9C U13A G25A A40C A57C C61A G67A, the yeast fitness came to 0.553.

With G10A A21G C27U A40U, the yeast fitness is at most 0.5.

As to G10A A57U A65U, the yeast fitness is at most 0.5.

With G9C G58C U59A C60U, the yeast fitness is at most 0.5.

Regarding G10A A15U A21C G25C C66U G67U G68A, the yeast fitness was at most 0.5.

For the variant G10A A42U, the yeast fitness came out at 0.805.

Consider G9C U32C U53C, for which the yeast fitness is at most 0.5.

With G10A C46U, the yeast fitness is 0.812.

G10A A21U C27U C49A U64C: the yeast fitness is at most 0.5.

For G10A A14G A70C, the yeast fitness stood at 0.535.

On to G10A C30U U47A, for which the yeast fitness was at most 0.5.

On to G9U, for which the yeast fitness turned out to be 0.955.

In the case of G10A C11U A36G G67C, the yeast fitness came out at 0.572.

Consider G9U A20C C29U G50C U59G C62U G68A, for which the yeast fitness is at most 0.5.

G10A C30U C33G: the yeast fitness was found to be 0.538.

Regarding G10A A57U A65C A70G, the yeast fitness is at most 0.5.

On to G9U C33U A43U U59G, for which the yeast fitness came to 0.676.

For G10A C11U U35A C61U, the yeast fitness is at most 0.5.

On to G9U C24G A45C, for which the yeast fitness is at most 0.5.

G10A C33U A45U G48C U64A: the yeast fitness is at most 0.5.

Take G10A C31U A37G: the yeast fitness came out at 0.796.

In the case of G10A C11A A20U C66G, the yeast fitness is at most 0.5.

As for G9C U54G A70C, the yeast fitness was found to be 0.545.

Take G10A A21C A57U: the yeast fitness is at most 0.5.

Regarding G10A C24A A43U G48A, the yeast fitness was at most 0.5.

For the variant G9C U32G A70C, the yeast fitness was at most 0.5.

For the variant G10A A14C C34U A42G A65U G68A, the yeast fitness was at most 0.5.

Regarding G10A C33U U59C, the yeast fitness is at most 0.5.

On to G9C U26G U32A A57U, for which the yeast fitness was determined as 0.633.

Turning to G10A C29G A43U U53G, the yeast fitness is at most 0.5.

G9C U13A G25A A65U: the yeast fitness is at most 0.5.

Consider G10A C24A C30A C31G A43U U54G C62G, for which the yeast fitness came to 0.544.

With G9U C22G A70U, the yeast fitness was 0.623.

With G10A A37U G39A A57U, the yeast fitness is at most 0.5.

Regarding G10A A36G A65U, the yeast fitness is at most 0.5.

With G9C G51C G52A C60A A70U, the yeast fitness was at most 0.5.

Regarding G10A C22U C27U C33U A43U U54C, the yeast fitness was at most 0.5.

As to G10A C55G C60A C66A A69U, the yeast fitness is at most 0.5.

Take G10A C31A G38C G44A A65G: the yeast fitness is at most 0.5.

Consider G10A A14G C27U A40C U47A G48C, for which the yeast fitness was at most 0.5.

Consider G10A C24U C49U, for which the yeast fitness is 0.53.

Consider G10A C33U U64A, for which the yeast fitness stood at 0.553.

Regarding G10A A21C G52C, the yeast fitness is at most 0.5.

In the case of G10A A20U U35C G48C C60A, the yeast fitness is at most 0.5.

Turning to G10A C30A C55A G58A, the yeast fitness was at most 0.5.

With G9C G56A, the yeast fitness is 0.863.

In the case of G10A C49U A69U, the yeast fitness was at most 0.5.

With G9U G63A A65U, the yeast fitness was at most 0.5.

In the case of G10A C29A U35A G56A G67C, the yeast fitness is at most 0.5.

Consider G10A A15G G38C, for which the yeast fitness is at most 0.5.

Consider G10A A57C C66G, for which the yeast fitness was at most 0.5.

For G9C U26A U47C G48A C49U G56A G67C A69G, the yeast fitness is at most 0.5.

Consider G9U A21C A42U G44C U53C, for which the yeast fitness was at most 0.5.

In the case of G10A C30U, the yeast fitness came out at 0.748.

In the case of G10A C30G, the yeast fitness turned out to be 0.511.

Take G10A C30A: the yeast fitness was 0.64.

Take G9C U26A G48C: the yeast fitness was at most 0.5.

Turning to G9C U19A A21G A43C A65G G67A, the yeast fitness was at most 0.5.

As to G10A A65U, the yeast fitness amounted to 0.788.

On to G10A A65C, for which the yeast fitness was determined as 0.786.

For the variant G10A A20U A45U C55U A70C, the yeast fitness was determined as 0.576.

Consider G9C G67A, for which the yeast fitness stood at 0.58.

Take G10A A14G C33U: the yeast fitness was at most 0.5.

As for G10A A20C C27G A40G G56C, the yeast fitness was at most 0.5.

Take G10A A14G C29G: the yeast fitness is at most 0.5.

As for G10A A57U U59A A65C, the yeast fitness was 0.561.

In the case of G9C U16G C29A C66U, the yeast fitness was at most 0.5.

Regarding G10A C29A A57C U59A, the yeast fitness was at most 0.5.

On to G10A A14C U32A, for which the yeast fitness is at most 0.5.

Consider G10A A20G C29U C49U G56A G63A, for which the yeast fitness was at most 0.5.

As to G9C U16C A42C, the yeast fitness is at most 0.5.

For G10A C31U C34A A40G U59A, the yeast fitness was 0.596.

Regarding G10A A14U C30U A37C U53A, the yeast fitness was at most 0.5.

With G10A C29A C34G A43C, the yeast fitness was 0.68.

Take G9C U26A: the yeast fitness turned out to be 0.613.

For the variant G10A A15G A65U, the yeast fitness turned out to be 0.702.

On to G9C G68A, for which the yeast fitness amounted to 0.763.

G10A C11U A15G C30U U47C C61G A69C: the yeast fitness is at most 0.5.

Take G9C U28A C46U A70U: the yeast fitness was 0.615.

Take G9C G68C A69C: the yeast fitness was at most 0.5.

As for G10A A21C C66U, the yeast fitness was found to be 0.531.

G10A C30U C34U A42G A69C A70G: the yeast fitness is at most 0.5.

As to G10A A14U U19A G23C C29A C66A, the yeast fitness was at most 0.5.

As for G9C U35A A45C U47G C62G A65C, the yeast fitness is at most 0.5.

For the variant G9C G58C, the yeast fitness worked out at 1.06.

On to G9C G58A, for which the yeast fitness stood at 0.869.

In the case of G10A C29G C34G, the yeast fitness was at most 0.5.

Turning to G10A C24U C60U, the yeast fitness was at most 0.5.

Take G10A A14U A20G U26G C31G C34G A42U A43C G50C G63A: the yeast fitness was at most 0.5.

Consider G9C U16A C29A G58C A69U, for which the yeast fitness was 0.645.

As for G9C U13A G25A A40C A57C C61A, the yeast fitness was at most 0.5.

As to G9C U19C C29U A36U G67A, the yeast fitness was at most 0.5.

In the case of G9C U19A G58A A65G, the yeast fitness is at most 0.5.

Turning to G9C U13C, the yeast fitness was 0.626.

Regarding G10A A21G A65C, the yeast fitness was found to be 0.545.

As to G10A C27A A37U G52A U54C G56C A57G, the yeast fitness was at most 0.5.

For the variant G10A A36G G38C, the yeast fitness was at most 0.5.

For the variant G10A C49A C61U, the yeast fitness is at most 0.5.

On to G10A C30A C31G A69G, for which the yeast fitness was at most 0.5.

Consider G9C U28A C29A U35G, for which the yeast fitness was at most 0.5.

Take G9C G51C C62G: the yeast fitness is at most 0.5.

In the case of G9U U13C A57C C66A, the yeast fitness was at most 0.5.

On to G9C U13C C30A C46A G48C A70C, for which the yeast fitness came to 0.548.

For G10A A15U A36U G63A, the yeast fitness was at most 0.5.

For G10A A65U G68A, the yeast fitness is at most 0.5.

G9U A65U: the yeast fitness was 0.639.

For the variant G10A C29G G39C, the yeast fitness was at most 0.5.

G10A C27G C33G G41C A65G G68A: the yeast fitness is at most 0.5.

In the case of G10A C24A C49G G58C, the yeast fitness was at most 0.5.

As for G9C U19C G48A C66U, the yeast fitness is 0.657.

As to G10A A45U G48A, the yeast fitness is at most 0.5.

Turning to G9C U19C C24U C27A, the yeast fitness was at most 0.5.

Take G9C U28G C29U C49U U54A C55U A70C: the yeast fitness is at most 0.5.

As to G10A A37C, the yeast fitness came to 0.741.

Take G10A A37U: the yeast fitness amounted to 0.622.

G10A A37G: the yeast fitness came to 0.551.

For G10A C24A C29G U35A A36U, the yeast fitness is at most 0.5.

For the variant G10A A36U, the yeast fitness stood at 0.596.

On to G10A A21G A40U, for which the yeast fitness was 0.558.

For G9C U54C, the yeast fitness came to 0.704.

Take G9C U54A: the yeast fitness came to 0.658.

G10A A36C A45C A70U: the yeast fitness is at most 0.5.

On to G10A C24U C55U C66U, for which the yeast fitness was 0.52.

With G10A C31A G41C, the yeast fitness was at most 0.5.

Take G9U G39C A70C: the yeast fitness was at most 0.5.

For the variant G10A A43C, the yeast fitness came out at 0.811.

G10A A43G: the yeast fitness was found to be 0.65.

As to G10A C29A, the yeast fitness came out at 0.574.

With G9C U32A G58C, the yeast fitness was 0.583.

As for G9C U19C C31G, the yeast fitness was found to be 0.605.

As to G9C U16C C30U U32G, the yeast fitness is at most 0.5.

On to G9U G68C, for which the yeast fitness was determined as 0.77.

In the case of G10A A15U G17C A45U C49G A70U, the yeast fitness is at most 0.5.

With G10A A21C C24A A65C G68C, the yeast fitness is at most 0.5.

For the variant G9C G50C C60U C62A, the yeast fitness is at most 0.5.

Regarding G10A C24U A36C, the yeast fitness was at most 0.5.

Turning to G10A C11G C31U A37C, the yeast fitness was at most 0.5.

With G10A A20G U26C G39A G50A, the yeast fitness is at most 0.5.

For G10A C24A A43C, the yeast fitness is at most 0.5.

Take G10A C30U C34U A42G A57C: the yeast fitness is at most 0.5.

G10A C24A C33U A57U U59G: the yeast fitness was at most 0.5.

Turning to G10A A15C A45C C49G, the yeast fitness amounted to 0.553.

As for G10A C11A A15C C24A, the yeast fitness was at most 0.5.

G9U C24G C55U C66U: the yeast fitness was at most 0.5.

As to G10A A20G G41A C49U U53A C66G, the yeast fitness is at most 0.5.

Regarding G9C U32C A36G A70U, the yeast fitness was at most 0.5.

Take G10A A36U A43G: the yeast fitness was found to be 0.607.

With G10A C31G, the yeast fitness turned out to be 0.651.

G9U C24U U35A A40G C60A G67C: the yeast fitness is at most 0.5.
